The test system of assay [1] is Bacillus subtilis. Nature of the assay: Growth inhibition of Bacillus subtilis 168 at 0.2 mM measured every 10 mins over 16 hrs relative to control. Particulars: subsp. subtilis str. 168, read-out: GI. In kind it is functional. In outline:
(§1)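 Cultures grown with compound at 0.2 mM; growth expressed as a percentage of the untreated positive control (growth without inhibitor, taken as 100%). B. subtilis (Gram-positive) and E. coli (Gram-negative) assayed in parallel.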

For assay [2], the system named is Bacillus subtilis subsp. subtilis str. 168. Description: Inhibition of Bacillus subtilis 168 RNA polymerase subunit beta' CH region interaction with full length sigmaA at 15 uM by ELISA relative to control. In outline:
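ELISA measuring binding of B. subtilis σA to the β'-CH region of core RNAP with compound at 15 μM. Signal expressed as a percentage of the positive control (σA–β'-CH interaction without inhibitor, set at 100%).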

The subject of assay [3] is Escherichia coli. Description: Growth inhibition of Escherichia coli DH5[alpha] at 0.2 mM measured every 10 mins over 16 hrs relative to control. It is filed as functional. Particulars: read-out: GI. In outline: as §1

For `COc1cc(OC)c2c(-c3ccc(Cl)cc3)c[nH]c2c1C=C1C(=O)NC(=O)NC1=O`, the results for the inhibition of growth at 200 µM in assay [1] and in assay [3] were 41% and 30%, respectively. Besides, the inhibition in assay [2] came out at 15%.
Take `COc1cc(OC)c2c(-c3ccccc3)c[nH]c2c1/C=C1\SC(=S)NC1=O`: the inhibition of growth at 200 µM in assay [1] was determined as 44%; in assay [3], 45%. The molecule further showed an inhibition in assay [2] of 17%.
For `C=CCN1C(=O)/C(=C/c2c(OC)cc(OC)c3cc(C(=O)O)[nH]c23)SC1=S`, the inhibition of growth at 200 µM is 21% in assay [1] and 30% in assay [3]. In assay [2], this molecule returned an inhibition of 74%.
The like results for `C=CCN1C(=O)/C(=C/c2c(OC)cc(OC)c3cc(C(=O)OC)[nH]c23)SC1=S` were, in that order, 22%, 79% and 46%.
The like results for `C=CCN1C(=O)/C(=C/c2c(OC)cc(OC)c3c(-c4ccc(Cl)cc4)c[nH]c23)SC1=S` were, in that order, 8%, 14% and 34%.
For `C=CCN1C(=O)/C(=C/c2c(OC)cc(OC)c3cc(C(=O)OCc4ccccc4)[nH]c23)SC1=S`, the figures for the inhibition of growth at 200 µM in assay [1] and in assay [3] were 6% and 28%, respectively. The molecule further came in with an inhibition in assay [2] of 63%.
The like results for `COc1cc(OC)c2c(-c3ccccc3)c[nH]c2c1C=C1C(=O)NC(=S)NC1=O` were, in that order, 0%, 0% and 14%.
The like results for `COc1cc(OC)c2cc(C(=O)O)[nH]c2c1C=C1C(=O)NC(=S)NC1=O` were, in that order, 0%, 0% and 71%.
On the same counts, the results for `COc1cc(OC)c2cc(C(=O)O)[nH]c2c1C=C1C(=O)NC(=O)NC1=O` are 0%, 0% and 28%.
For the molecule `COC(=O)c1cc2c(OC)cc(OC)c(C=C3C(=O)NC(=S)NC3=O)c2[nH]1`, the inhibition of growth at 200 µM in assay [1] worked out at 91%; in assay [3] it was 57%. Also, the inhibition in assay [2] was found to be 17%.
The like results for `COC(=O)c1cc2c(OC)cc(OC)c(/C=C3\SC(=S)NC3=O)c2[nH]1` were, in that order, 45%, 28% and 3%.
Turning to `COc1cc(OC)c2c(-c3ccc(Cl)cc3)c[nH]c2c1C=C1C(=O)NC(=S)NC1=O`, the inhibition of growth at 200 µM in assay [1] was found to be 0%; in assay [3], 24%. In assay [2], this molecule yielded an inhibition of 14%.
On the same counts, the results for `COc1cc(OC)c2c(-c3ccc(Cl)cc3)c[nH]c2c1/C=C1\SC(=S)NC1=O` are 0%, 15% and 21%.
The like results for `COC(=O)c1cc2c(OC)cc(OC)c(C=C3C(=O)NC(=O)NC3=O)c2[nH]1` were, in that order, 89%, 20% and 28%.
For the molecule `C=CCN1C(=O)/C(=C/c2c(OC)cc(OC)c3c(-c4ccccc4)c[nH]c23)SC1=S`, the inhibition of growth at 200 µM stood at 44% in assay [1] and 66% in assay [3]. For the same molecule, the inhibition in assay [2] was determined as 0%.
The like results for `COc1cc(OC)c2cc(C(=O)O)[nH]c2c1/C=C1\SC(=S)NC1=O` were, in that order, 0%, 26% and 36%.
Consider `COc1cc(OC)c2c(-c3ccccc3)c[nH]c2c1C=C1C(=O)NC(=O)NC1=O`, for which the inhibition of growth at 200 µM in assay [1] amounted to 83%; in assay [3] it was 0%. Moreover, the inhibition in assay [2] came to 45%.

For the origin of these results see ChEMBL document CHEMBL4043208, “Small molecule inhibitors of bacterial transcription complex formation” (2017).
